Assay results: ChEMBL document CHEMBL2384906, “Biological activity, design, synthesis and structure activity relationship of some novel derivatives of curcumin containing sulfonamides” (Eur J Med Chem, 2013)
In brackets after ≈: the same amount, converted by molar mass. Activity calls are given as the source filed them. The calls are words filed in the database; no cut-off is given here.

Key:
Escherichia coli [1] = experiment: Antimicrobial activity against Escherichia coli ATCC 35218 after 24 hrs by broth micro serial dilution method; format: functional; settings: ATCC 35218, 24 h
In short: (§1)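 This was broth microdilution in autoclaved Mueller-Hinton broth. 150 µL of compound per well was serially diluted […], and 50 µL of test organism was added. Plates were incubated 24 h at 37 °C and optical density was read.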

Pseudomonas aeruginosa [2] = experiment: Antimicrobial activity against Pseudomonas aeruginosa ATCC 15499 assessed as diameter of inhibition zone at 40 uM after 24 hrs by Kirby -Baur disc diffusion method; format: functional; settings: ATCC 15499, 24 h, read-out: DIZ
In short: (§2)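 Kirby-Bauer disc diffusion was used. Acetone stocks (160 µM) were serially doubled down to 80, 40 and 20 µM. 4 µL of each went onto 5 mm sterile paper discs, which were dried 30 min at 50 °C. Inoculum was 1.5 × 10⁸ CFU/mL diluted to 3 × 10² CFU/mL, and 50 µL was spread on Mueller-Hinton agar. After 24 h at 37 °C the inhibition-zone diameter was measured. Ciprofloxacin served as positive control.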

Salmonella typhi [3] = experiment: Antimicrobial activity against Salmonella typhi ATCC 23564 after 24 hrs by broth micro serial dilution method; format: functional, Salmonella enterica subsp. enterica serovar Typhi; settings: Salmonella enterica, ATCC 23564, 24 h
HeLa = experiment: Cytotoxicity against human HeLa cells after 24 hrs by MTT assay; format: functional, cell-based
In short: (§3)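 The MTT assay seeded 5 × 10⁴ cells per well and grew them 24 h in RPMI 1640 with compound at 2.5–200 µM. Medium without cells was the blank and adriamycin the positive control. MTT was added for 4 h at 37 °C, formazan was solubilised, and absorbance was read at 570 nm. IC50 is the concentration that cuts viability 50% against untreated cells.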

HepG2 = experiment: Cytotoxicity against human HepG2 cells after 24 hrs by MTT assay; format: functional, cell-based; in short: as §3
Escherichia coli [4] = experiment: Antimicrobial activity against Escherichia coli ATCC 35218 assessed as diameter of inhibition zone at 80 uM after 24 hrs by Kirby -Baur disc diffusion method; format: functional; settings: ATCC 35218, 24 h, read-out: DIZ; in short: as §2
Pseudomonas aeruginosa [5] = experiment: Antimicrobial activity against Pseudomonas aeruginosa ATCC 15499 assessed as diameter of inhibition zone at 80 uM after 24 hrs by Kirby -Baur disc diffusion method; format: functional; settings: ATCC 15499, 24 h, read-out: DIZ; in short: as §2
Aspergillus flavus [6] = experiment: Antifungal activity against Aspergillus flavus MTCC 1021 assessed as zone of inhibition at 20 uM after 48 hrs by disc diffusion method; format: functional
In short: (§4)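 Spores from 4-day potato dextrose agar cultures, suspended in sterile water at 1.5 × 10⁵ CFU/mL. 0.2 mL was spread on potato dextrose agar. 5 mm filter-paper discs soaked with test compound were laid on the lawn. Incubation was 48 h at 28 °C, then the inhibition zone was measured in mm. Fluconazole was the positive control and acetone the negative control.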

Trichoderma viride [7] = experiment: Antifungal activity against Trichoderma viride MTCC 1107 assessed as zone of inhibition at 80 uM after 48 hrs by disc diffusion method; format: functional; settings: MTCC 1107, 48 h, read-out: IZ; in short: as §4
Trichoderma viride [8] = experiment: Antifungal activity against Trichoderma viride MTCC 1107 after 48 hrs; format: functional; settings: MTCC 1107, 48 h
Curvularia lunata [9] = experiment: Antifungal activity against Curvularia lunata MTCC 581 after 48 hrs; format: functional; settings: MTCC 581, 48 h
Escherichia coli [10] = experiment: Antimicrobial activity against Escherichia coli ATCC 35218 assessed as diameter of inhibition zone at 20 uM after 24 hrs by Kirby -Baur disc diffusion method; format: functional; in short: as §2
Bacillus cereus [11] = experiment: Antimicrobial activity against Bacillus cereus MTCC 7350 assessed as diameter of inhibition zone at 40 uM after 24 hrs by Kirby -Baur disc diffusion method; format: functional; in short: as §2
HCT-116 = experiment: Cytotoxicity against human HCT116 cells after 24 hrs by MTT assay; format: functional, cell-based; in short: as §3
Pseudomonas aeruginosa [12] = experiment: Antimicrobial activity against Pseudomonas aeruginosa ATCC 15499 assessed as diameter of inhibition zone at 20 uM after 24 hrs by Kirby -Baur disc diffusion method; format: functional; in short: as §2
Salmonella typhi [13] = experiment: Antimicrobial activity against Salmonella typhi ATCC 23564 assessed as diameter of inhibition zone at 80 uM after 24 hrs by Kirby -Baur disc diffusion method; format: functional, Salmonella enterica subsp. enterica serovar Typhi; settings: Salmonella enterica, ATCC 23564, 24 h; read-out: DIZ
Mus musculus = experiment: Antiinflammatory activity in mouse assessed as inhibition of carrageenan-induced increase in paw volume at 200 mg/kg administered 1 hr prior to carrageenan challenge measured after 3 hrs relative to control; format: functional
In short: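 Mice were fasted 2 h and placed in groups of five. Controls received saline i.p. Phenylbutazone was given at 100 mg/kg i.p., curcumin at 200 mg/kg i.p., and derivatives at 200 mg/kg. After 1 h, 0.1 mL of 1% carrageenan in saline was injected subplantar into the right hind paw. Paw volume was followed by plethysmometer for 3 h, and % inhibition was calculated as (Vc − Vt)/Vc × 100.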

Curvularia lunata [14] = experiment: Antifungal activity against Curvularia lunata MTCC 581 assessed as zone of inhibition at 80 uM after 48 hrs by disc diffusion method; format: functional; settings: MTCC 581, 48 h, read-out: IZ; in short: as §4
Trichoderma viride [15] = experiment: Antifungal activity against Trichoderma viride MTCC 1107 assessed as zone of inhibition at 20 uM after 48 hrs by disc diffusion method; format: functional; settings: MTCC 1107, 48 h, read-out: IZ; in short: as §4
Aspergillus niger [16] = experiment: Antifungal activity against Aspergillus niger MTCC 1108 assessed as zone of inhibition at 80 uM after 48 hrs by disc diffusion method; format: functional; settings: MTCC 1108, 48 h, read-out: IZ; in short: as §4
Aspergillus niger [17] = experiment: Antifungal activity against Aspergillus niger MTCC 1108 after 48 hrs; format: functional; settings: MTCC 1108, 48 h
Aspergillus flavus [18] = experiment: Antifungal activity against Aspergillus flavus MTCC 1021 assessed as zone of inhibition at 80 uM after 48 hrs by disc diffusion method; format: functional; settings: MTCC 1021, 48 h, read-out: IZ; in short: as §4
Staphylococcus aureus [19] = experiment: Antimicrobial activity against Staphylococcus aureus ATCC 11632 assessed as diameter of inhibition zone at 20 uM after 24 hrs by Kirby -Baur disc diffusion method; format: functional; in short: as §2
Bacillus cereus [20] = experiment: Antimicrobial activity against Bacillus cereus MTCC 7350 after 24 hrs by broth micro serial dilution method; format: functional; settings: MTCC 7350, 24 h; in short: as §1
Trichoderma viride [21] = experiment: Antifungal activity against Trichoderma viride MTCC 1107 assessed as zone of inhibition at 40 uM after 48 hrs by disc diffusion method; format: functional; settings: MTCC 1107, 48 h, read-out: IZ; in short: as §4
Salmonella typhi [22] = experiment: Antimicrobial activity against Salmonella typhi ATCC 23564 assessed as diameter of inhibition zone at 20 uM after 24 hrs by Kirby -Baur disc diffusion method; format: functional; settings: Salmonella enterica subsp. enterica serovar Typhi
Bacillus cereus [23] = experiment: Antimicrobial activity against Bacillus cereus MTCC 7350 assessed as diameter of inhibition zone at 20 uM after 24 hrs by Kirby -Baur disc diffusion method; format: functional; in short: as §2
Curvularia lunata [24] = experiment: Antifungal activity against Curvularia lunata MTCC 581 assessed as zone of inhibition at 20 uM after 48 hrs by disc diffusion method; format: functional; settings: MTCC 581, 48 h, read-out: IZ; in short: as §4
Curvularia lunata [25] = experiment: Antifungal activity against Curvularia lunata MTCC 581 assessed as zone of inhibition at 40 uM after 48 hrs by disc diffusion method; format: functional; settings: MTCC 581, 48 h, read-out: IZ; in short: as §4
Pseudomonas aeruginosa [26] = experiment: Antimicrobial activity against Pseudomonas aeruginosa ATCC 15499 after 24 hrs by broth micro serial dilution method; format: functional; settings: ATCC 15499, 24 h; in short: as §1
Salmonella typhi [27] = experiment: Antimicrobial activity against Salmonella typhi ATCC 23564 assessed as diameter of inhibition zone at 40 uM after 24 hrs by Kirby -Baur disc diffusion method; format: functional; settings: Salmonella enterica subsp. enterica serovar Typhi
Aspergillus flavus [28] = experiment: Antifungal activity against Aspergillus flavus MTCC 1021 after 48 hrs; format: functional; settings: MTCC 1021, 48 h
Aspergillus niger [29] = experiment: Antifungal activity against Aspergillus niger MTCC 1108 assessed as zone of inhibition at 20 uM after 48 hrs by disc diffusion method; format: functional; in short: as §4
Aspergillus flavus [30] = experiment: Antifungal activity against Aspergillus flavus MTCC 1021 assessed as zone of inhibition at 40 uM after 48 hrs by disc diffusion method; format: functional; settings: MTCC 1021, 48 h, read-out: IZ; in short: as §4
Staphylococcus aureus [31] = experiment: Antimicrobial activity against Staphylococcus aureus ATCC 11632 assessed as diameter of inhibition zone at 40 uM after 24 hrs by Kirby -Baur disc diffusion method; format: functional; in short: as §2
Staphylococcus aureus [32] = experiment: Antimicrobial activity against Staphylococcus aureus ATCC 11632 assessed as diameter of inhibition zone at 80 uM after 24 hrs by Kirby -Baur disc diffusion method; format: functional; settings: ATCC 11632, 24 h, read-out: DIZ; in short: as §2
Bacillus cereus [33] = experiment: Antimicrobial activity against Bacillus cereus MTCC 7350 assessed as diameter of inhibition zone at 80 uM after 24 hrs by Kirby -Baur disc diffusion method; format: functional; settings: MTCC 7350, 24 h, read-out: DIZ; in short: as §2
Staphylococcus aureus [34] = experiment: Antimicrobial activity against Staphylococcus aureus ATCC 11632 after 24 hrs by broth micro serial dilution method; format: functional; settings: ATCC 11632, 24 h; in short: as §1
Aspergillus niger [35] = experiment: Antifungal activity against Aspergillus niger MTCC 1108 assessed as zone of inhibition at 40 uM after 48 hrs by disc diffusion method; format: functional; in short: as §4
QG-56 = experiment: Cytotoxicity against human QG56 cells after 24 hrs by MTT assay; format: functional, cell-based; in short: as §3
Escherichia coli [36] = experiment: Antimicrobial activity against Escherichia coli ATCC 35218 assessed as diameter of inhibition zone at 40 uM after 24 hrs by Kirby -Baur disc diffusion method; format: functional; in short: as §2

## COc1cc(/C=C/C(=O)C(/N=N/c2ccc(S(=O)(=O)Nc3cc(C)on3)cc2)=C(O)/C=C/c2ccc(O)c(OC)c2)ccc1O
Escherichia coli [1]
  MIC: > 80 µM
Pseudomonas aeruginosa [2]
  zone of inhibition at 40 µM: 9 mm
Salmonella typhi [3]
  MIC: > 80 µM
HeLa
  IC50: > 100 µM
HepG2
  IC50: Not Active
Escherichia coli [4]
  zone of inhibition at 80 µM: 11 mm
Pseudomonas aeruginosa [5]
  zone of inhibition at 80 µM: 9 mm
Aspergillus flavus [6]
  inhibition zone (IZ): inactive
Trichoderma viride [7]
  zone of inhibition at 80 µM: 13 mm
Trichoderma viride [8]
  MIC: 80 µM (≈ 50.6 µg/mL)
Curvularia lunata [9]
  MIC: 80 µM (≈ 50.6 µg/mL)
Escherichia coli [10]
  diameter of the inhibition zone (DIZ): inactive
Bacillus cereus [11]
  diameter of the inhibition zone (DIZ): inactive
HCT-116
  IC50: Not Active
Pseudomonas aeruginosa [12]
  diameter of the inhibition zone (DIZ): inactive
Salmonella typhi [13]
  zone of inhibition at 80 µM: 9 mm
Mus musculus
  inhibition in vivo at 200 mg/kg: 14.5%
Curvularia lunata [14]
  zone of inhibition at 80 µM: 13 mm
Trichoderma viride [15]
  zone of inhibition at 20 µM: 9 mm
Aspergillus niger [16]
  zone of inhibition at 80 µM: 12 mm
Aspergillus niger [17]
  MIC: > 80 µM
Aspergillus flavus [18]
  zone of inhibition at 80 µM: 10 mm
Staphylococcus aureus [19]
  diameter of the inhibition zone (DIZ): inactive
Bacillus cereus [20]
  MIC: > 80 µM
Trichoderma viride [21]
  zone of inhibition at 40 µM: 11 mm
Salmonella typhi [22]
  diameter of the inhibition zone (DIZ): inactive
Bacillus cereus [23]
  diameter of the inhibition zone (DIZ): inactive
Curvularia lunata [24]
  zone of inhibition at 20 µM: 9 mm
Curvularia lunata [25]
  zone of inhibition at 40 µM: 11 mm
Pseudomonas aeruginosa [26]
  MIC: > 80 µM
Salmonella typhi [27]
  diameter of the inhibition zone (DIZ): inactive
Aspergillus flavus [28]
  MIC: 80 µM (≈ 50.6 µg/mL)
Aspergillus niger [29]
  inhibition zone (IZ): inactive
Aspergillus flavus [30]
  zone of inhibition at 40 µM: 9 mm
Staphylococcus aureus [31]
  diameter of the inhibition zone (DIZ): inactive
Staphylococcus aureus [32]
  zone of inhibition at 80 µM: 9 mm
Bacillus cereus [33]
  zone of inhibition at 80 µM: 9 mm
Staphylococcus aureus [34]
  MIC: > 80 µM
Aspergillus niger [35]
  inhibition zone (IZ): inactive
QG-56
  IC50: Not Active
Escherichia coli [36]
  diameter of the inhibition zone (DIZ): inactive
